# Source: PubChem
# Rows were chosen to be rich in hits. Some 1.6% of all compounds tested hit in one or more screens of this group.
# TPT1 inh = blocks Candida albicans tRNA 2'-phosphotransferase; recombinant caTPT1, FP RNA substrate dephosphorylation; inhibition, % at 5 µM; actives 0.81% (n = 300,000); AID 1962;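 active means inhibition above the mean of all tested compounds plus 3 SD, set per screening campaign, cut at about 24% in these data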
# PKA-R1A activ = PKA-R1A complex activation; P00514+P68181; PKA-R1A dissociation, Cy5-IP20 fluorescence polarization; scaled: DMSO 0%, 113 µM cGMP 100%; activation, % at 11.4 µM; actives 0.083% (n = 340,000); AID 504707;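 active means percent activation above the mean of all tested compounds plus 3 SD, cut at about 19% in these data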;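 further: higher means more PKAc released from R1A so a rise in polarization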
# Rpn11 block = blocks the human proteasome subunit Rpn11; human 26S proteasome, Ub4-pepOG fluorescence polarization; 20S core pre-blocked with epoxomicin; calls only at 20 µM; actives 0.59% (n = 360,000); AID 588493;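 active means inhibition at 20 µM, scaled to each plate's controls, above about 33%, limit read from the data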
# PKA-R2B activ = PKA-R2B complex activation; P22694+P31323; PKA-R2B holoenzyme dissociation, Cy5-IP20 fluorescence polarization; R2B truncated from residue 108, S112A mutant; 0% DMSO only, 100% 113 µM cGMP; activation, % at 11.4 µM; actives 0.079% (n = 340,000); AID 504700;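 active means activation above a cutoff set at the mean over all compounds plus 3 SD, cut at about 18% in these data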;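 further: higher means more holoenzyme dissociation and a rise in polarization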
# Target sequence (P31323 whole entry, looked up, other chains not shown, the tested form may be a part): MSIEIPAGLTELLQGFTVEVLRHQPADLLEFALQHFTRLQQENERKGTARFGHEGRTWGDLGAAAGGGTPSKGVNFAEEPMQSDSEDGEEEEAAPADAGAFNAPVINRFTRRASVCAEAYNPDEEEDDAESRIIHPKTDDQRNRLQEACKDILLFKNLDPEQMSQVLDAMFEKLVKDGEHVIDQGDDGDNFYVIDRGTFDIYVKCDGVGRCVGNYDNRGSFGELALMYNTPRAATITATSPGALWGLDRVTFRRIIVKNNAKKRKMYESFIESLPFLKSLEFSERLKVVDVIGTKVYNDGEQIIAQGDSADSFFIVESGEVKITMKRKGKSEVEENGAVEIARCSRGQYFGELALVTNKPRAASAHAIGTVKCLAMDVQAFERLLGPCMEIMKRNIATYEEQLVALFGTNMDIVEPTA
# CSN deneddyl inh = inhibitors of human CSN-mediated cullin deneddylation; Q92905; Purified CSN, SCF-Nedd8-OG deneddylation, fluorescence polarization; inhibition, % at 12.5 µM; actives 0.38% (n = 360,000);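 active means pattern-corrected inhibition above about 35%, with an unprinted fluorescence ratio check between 0.5 and 1.5, limit read from the data, passing the limit was not always enough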
#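 Assay system: purified human Csn5 enzyme expressed in HEK293T cells; Input: 0.24 nM Csn5 enzyme, final concentration; Reagent: 10 nM SCFSkp2-Nedd8OG; Compound dosing: 12.5 µM single point; Times: reaction 90 min, room temperature; Technique: fluorescence polarization readout.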
# HNF4A DNA FP = change in binding of human HNF4 alpha to DNA | activity change, % at 10 µM | actives 0.3% (n = 360,000) | HNF4a-FITC DNA binding, fluorescence polarization, 1 h; in the data active means activity change above about 30%, passing the limit was not always enough
# caTPT1 confirm = confirmation of Candida albicans TPT1 inhibitors. shares compounds with TPT1 inh. recombinant caTPT1, fluorescence polarization, RNase T1 coupled. inhibition, % at 5 µM. actives 74% (n = 2,400). AID 2149;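 active means inhibition above the primary screen limit, the mean inhibition of all tested compounds plus 3 SD, cut at about 25% in these data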
# RNase T1 counter = counter-screen for TPT1 inhibitors: inhibitors of Aspergillus oryzae RNase T1 | shares compounds with TPT1 inh | RNase T1 cleavage, fluorescence polarization, 1536-well | inhibition, % at 5 µM | actives 83% (n = 2,400);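 active means inhibition above the solvent-only control well mean plus 3 SD, limit set per screening run, cut at about 23% in these data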;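 further: inhibitors block cleavage so intact labeled substrate keeps polarization high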
# Target sequence (P00651 whole entry, looked up): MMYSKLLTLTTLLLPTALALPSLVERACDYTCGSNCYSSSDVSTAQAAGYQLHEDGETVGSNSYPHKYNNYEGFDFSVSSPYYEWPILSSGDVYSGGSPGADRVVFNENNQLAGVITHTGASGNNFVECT
# Numbers stand for hits; – = inactive; · = not tested or not shown.
SMILES,TPT1 inh,PKA-R1A activ,Rpn11 block,PKA-R2B activ,CSN deneddyl inh,HNF4A DNA FP,caTPT1 confirm,RNase T1 counter
CCCCc1ccc(C2C(C#N)=C(N)SC(N)=C2C#N)s1,136.7,·,·,·,·,·,63.6,76.2
COc1ccc(N2C(=O)CSC2c2ccc3c(c2)OCO3)cc1 (stereo unspecified),–,–,–,–,–,–,·,·
CSc1ccc(CN2CCC(n3nccc3NC(=O)CCCc3ccccc3)CC2)cc1,–,–,–,–,–,–,·,·
CNC(=S)N/N=C/c1c2ccccc2c(Cl)c2ccccc12,25,–,–,–,–,–,–,24
COC(=O)CSc1nc(N)c2c3c(sc2n1)C(c1ccccc1)SC(c1ccccc1)C3 (stereo unspecified),72,–,·,–,–,–,–,31
C/C(=N\NC(=O)C(=O)Nc1ccc(C)cc1)c1ccncc1,–,–,–,–,–,–,·,·
Cc1sc2nc(CSC(C)C(=O)N(C)CC(=O)Nc3ccccc3C(F)(F)F)[nH]c(=O)c2c1C (stereo unspecified),–,–,–,–,–,–,·,·
CCOC(=O)Oc1c(OC)cc(C(=O)O[C@@H]2C[C@@H]3CN4CCc5c([nH]c6cc(OC)ccc56)[C@H]4C[C@@H]3[C@H](C(=O)OC)[C@H]2OC)cc1OC,44.9,–,–,–,–,–,42.3,53.2
CNC(=O)C(=O)NCCN1CCN(S(=O)(=O)c2ccc3ccccc3c2)CC1,·,–,–,–,–,–,·,·
O=C(Cn1c(=O)cnc2ccccc21)Nc1ccccc1N1CCOCC1,–,–,–,–,–,–,·,·
CC(=O)N1c2ccc3ccccc3c2C2C=CCC2C1c1ccc(Br)cc1 (stereo unspecified),36.1,·,·,·,·,·,–,–
CC(=O)Nc1sc2c(c1-c1nc3ccccc3s1)CN(C(C)C)CC2,·,–,·,–,–,–,·,·
NC(=O)Nc1ccc2c(c1)OCCO2,–,–,–,–,–,–,·,·
COc1ccc(C(=O)NCC(=O)NCC(=O)OCC(=O)C(C)(C)C)cc1,–,–,–,–,–,–,·,·
COc1cc(/C=N/NC(=O)CC#N)cc(Br)c1O,27,–,–,–,–,–,–,–
COc1ccc(C)cc1NC(=O)CCNS(=O)(=O)c1ccc2c(c1)CC(C)N2C(C)=O (stereo unspecified),–,–,–,–,–,–,·,·
Cc1noc(/C=C/c2ccco2)c1S(=O)(=O)N1CCC(C(=O)N(C)Cc2ccccc2)CC1,–,–,–,–,–,–,·,·
COC(=O)c1cccc(Cn2c(Cl)c(/C=N/Nc3ccccc3C)sc2=O)c1,29.0,–,–,–,–,–,34.8,42.1
COC(=O)c1ccc(C2SCC(=O)N2Cc2ccccc2)cc1 (stereo unspecified),–,–,–,–,–,–,·,·
CC(C(=O)c1ccc(Br)cc1)[n+]1cccc(NC(=O)c2ccccc2)c1 (stereo unspecified),–,–,–,–,–,–,·,·
COc1ccc(C(=O)N/N=c2\oc3ccccc3cc2C(=O)NCc2ccccc2)cc1,32.9,–,–,–,–,–,–,–
CN1C(=O)/C(=C/c2ccc(OCc3cccc(F)c3)cc2)NC1=S,–,–,–,–,–,–,·,·
Cc1ccc(O)c(C(=O)c2cc(C#N)c3nc4ccccc4n3c2)c1,39.5,–,·,–,–,–,59.4,72.2
CC1=C/C(=C\c2ccc(Br)o2)C(=O)O1,–,–,–,–,–,–,·,·
COC(=O)C1C2CC3c4[nH]c5cc(OC)ccc5c4CCN3CC2CC(O)C1OC (stereo unspecified),·,–,–,–,–,–,·,·
SMILES,TPT1 inh,PKA-R1A activ,Rpn11 block,PKA-R2B activ,CSN deneddyl inh,HNF4A DNA FP,caTPT1 confirm,RNase T1 counter
CCN(CC)c1ccc(/C=c2/sc3nnc(-c4ccccc4C)n3c2=O)cc1,109.2,–,·,–,–,–,165.2,166.7
COC(=O)c1ccc(N)c(N=CC2=C(O)CC(C)(C)CC2=O)c1,31,–,·,–,–,–,–,–
Cc1nn(-c2ncc(C(F)(F)F)cc2Cl)c(=O)n1-c1c(F)cccc1F,32,–,–,–,–,–,–,–
CCOC(=O)C1CCN(C(=O)c2ccc(S(=O)(=O)Nc3ccccc3Cl)cc2)CC1,·,–,–,–,–,–,·,·
O=C(Cn1cnc2ccccc21)N/N=C/c1cccc([N+](=O)[O-])c1,35.6,–,–,–,–,–,–,–
Cc1ccc(-c2nn3c(C)nnc3s2)cc1NC(=O)c1ccc(-c2cccc(Cl)c2)o1,·,–,·,–,–,–,·,·
CCN(CC)c1ccc(/C=C2/C(=O)c3ccc(C(=O)O)cc3C2=O)cc1,136,–,·,–,–,82,121,114
CCN(CC)c1ccc(/C=C/c2cccc[n+]2C)c(OC)c1,57.8,–,·,–,–,–,62.3,67.8
COc1ccc(N=Cc2sc(O)c3ccccc23)cc1,147,–,·,–,–,–,120,116
COc1ccc(C2C(C#N)=C(N)SC(N)=C2C#N)cc1OC,102.7,–,·,–,–,–,70.6,81.5
O=C(c1ccco1)[C@@H]1[C@@H]2C(=O)N(c3ccc(F)cc3)C(=O)[C@@H]2[C@H]2C=Cc3ccccc3N21,30,–,–,–,–,–,–,31
Cc1ccc(Nc2cccccc2=O)cc1,–,–,–,–,–,–,·,·
COc1ccccc1N1C(=O)C2C(C(=O)c3ccccc3)=NN(c3ccc(Br)cc3)C2C1=O (stereo unspecified),35.0,·,–,·,–,–,27.1,40.9
CCN(CC)c1ccc2c(c1)oc(=O)c1c(Cl)cc(=O)oc12,25.0,–,–,–,–,–,36.6,50.5
Cc1ccc(NC(=O)CSCC(=O)NC2=NCCS2)cc1,·,–,–,–,–,–,·,·
COc1ccc(N=C2O/C(=C/c3sc(=S)n(CC4CCCO4)c3O)N=C2C#N)cc1 (stereo unspecified),45.0,·,·,·,–,–,51.6,61.1
O=Cc1ccc(OCc2ccccn2)cc1,50.6,–,–,–,–,–,–,–
CCN(CC)c1ccc2cc(S(=O)(=O)c3ccc(C)cc3)c(=O)oc2c1,69.6,–,–,–,–,49.5,71.5,81.0
O=S(=O)(c1ccc(NC(=S)N/N=C/c2c3ccccc3cc3ccccc23)cc1)N1CCOCC1,73,–,–,–,–,–,99,104
CCC(CO)Oc1cc(NC(=O)c2ccc(F)cc2)c2ncn(C(C)C)c2c1 (stereo unspecified),·,–,–,–,–,–,·,·
Cc1ccc(/C=C2/Sc3ccc(C(=O)N4CCN(c5ccccn5)CC4)cc3NC2=O)cc1,28.2,–,–,–,–,–,49.3,61.1
Nc1c(C(=O)NCc2ccc3c(c2)OCO3)nnn1Cc1ccc(Br)cc1,–,–,–,–,–,–,·,·
